According to ChEMBL document CHEMBL4622841, “Structural modifications of indolinones bearing a pyrrole moiety and discovery of a multi-kinase inhibitor with potent antitumor activity” (Bioorg Med Chem, 2020):
Active and inactive are the calls of the source. No cut-off for these calls is given here.

Legend:
MKN-74 [1] = test: Induction of apoptosis in human MKN74 cells assessed as necrotic cells at 1 uM incubated for 72 hrs by Annexin-V-FITC/propidium iodide staining-based flow cytometric analysis (reference value: 6.29%); type: functional
HepG2 [2] = test: Inhibition of colony formation in human HepG2 cells measured after 14 days by crystal violet staining-based assay; type: functional, cell-based
Procedure, shortened: (§1)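 Cells plated and exposed to test agent at a range of concentrations for 14 days, then colonies counted. Colony formation expressed relative to vehicle-treated cells as mean ± SEM. Significance versus vehicle by unpaired two-tailed Student's t-test.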

HepG2 [3] = test: Inhibition of receptor tyrosine kinase in human HepG2 cells assessed as reduction in AKT phosphorylation at Ser473 residue after 24 hrs by Western blotting analysis; type: cell-based
Procedure, shortened: (§2)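 Cells cultured overnight, then treated with compound at different concentrations for 24 h. About 1×10⁶ cells harvested and immunoblotted for p-AKT (Ser473), AKT, p-ERK (Thr202/Tyr204), ERK, with GAPDH as loading control. Detection by chemiluminescence and gel imaging. Blots shown are representative of several experiments.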

HT-29 [4] = test: Induction of apoptosis in human HT-29 cells assessed as early apoptotic cells at 1 uM incubated for 72 hrs by Annexin-V-FITC/propidium iodide staining-based flow cytometric analysis (reference value: 3.18%); type: functional
HT-29 [5] = test: Induction of apoptosis in human HT-29 cells assessed as early apoptotic cells at 3 uM incubated for 72 hrs by Annexin-V-FITC/propidium iodide staining-based flow cytometric analysis (reference value: 3.18%); type: functional
HepG2 [6] = test: Induction of apoptosis in human HepG2 cells assessed as early apoptotic cells at 0.3 uM incubated for 72 hrs by Annexin-V-FITC/propidium iodide staining-based flow cytometric analysis (reference value: 1.08%); type: functional
MKN-74 [7] = test: Induction of apoptosis in human MKN74 cells assessed as early apoptotic cells at 0.3 uM incubated for 72 hrs by Annexin-V-FITC/propidium iodide staining-based flow cytometric analysis (reference value: 1.98%); type: functional
MKN-74 [8] = test: Induction of apoptosis in human MKN74 cells assessed as late apoptotic cells at 0.3 uM incubated for 72 hrs by Annexin-V-FITC/propidium iodide staining-based flow cytometric analysis (reference value: 12.42%); type: functional
[9] = Half life in mouse liver microsomes; type: ADME, Microsome
[10] = target: Serine/threonine-protein kinase B-raf (Homo sapiens, UniProt P15056); test: Inhibition of B-Raf (unknown origin) using FAM-labeled peptide and ATP as substrate preincubated for 10 mins followed by substrate addition measured after 1 hr by mobility shift assay
MKN-74 [11] = test: Induction of apoptosis in human MKN74 cells incubated for 72 hrs by Annexin-V-FITC/propidium iodide staining-based flow cytometric analysis; type: functional, cell-based
[12] = target: Cyclin-dependent kinase 2 (Homo sapiens, UniProt P24941); test: Inhibition of CDK2 (unknown origin) using FAM-labeled peptide and ATP as substrate preincubated for 10 mins followed by substrate addition measured after 1 hr by mobility shift assay
MKN-74 [13] = test: Induction of apoptosis in human MKN74 cells assessed as late apoptotic cells at 3 uM incubated for 72 hrs by Annexin-V-FITC/propidium iodide staining-based flow cytometric analysis (reference value: 12.42%); type: functional
[14] = target: Tyrosine-protein kinase Lyn (Homo sapiens, UniProt P07948); test: Inhibition of LYN (unknown origin) using FAM-labeled peptide and ATP as substrate preincubated for 10 mins followed by substrate addition measured after 1 hr by mobility shift assay
HT-29 [15] = test: Antitumor activity against human HT-29 cells xenografted in nu/nu mouse assessed as tumour growth inhibition at 100 mg/kg, po qd for 18 days and measured twice per week by vernier caliper method; type: functional; conditions: HT-29, po, 432 h, read-out: TGI
HT-29 [16] = test: Inhibition of receptor tyrosine kinase in human HT-29 cells assessed as reduction in AKT phosphorylation at Ser473 residue after 24 hrs by Western blotting analysis; type: cell-based; procedure, shortened: as §2
[17] = Half life in human liver microsomes; type: ADME, Microsome
HT-29 [18] = test: Induction of apoptosis in human HT-29 cells incubated for 72 hrs by Annexin-V-FITC/propidium iodide staining-based flow cytometric analysis; type: functional, cell-based
[19] = Inhibition of N-terminal GST-tagged human recombinant PDGFRalpha D842I mutant expressed in baculovirus-infected Sf9 cells using FAM-labeled peptide and ATP as substrate preincubated for 10 mins followed by substrate addition measured after 1 hr by mobility shift assay
HUVEC [20] = test: Induction of apoptosis in human HUVEC cells assessed as early apoptotic cells at 0.3 uM incubated for 48 hrs by Annexin-V-FITC/propidium iodide staining-based flow cytometric analysis (reference value: 3.63%); type: functional
[21] = target: T1, Serine/threonine-protein kinase Chk1 (Homo sapiens, UniProt O14757); test: Inhibition of CHK (unknown origin) using FAM-labeled peptide and ATP as substrate preincubated for 10 mins followed by substrate addition measured after 1 hr by mobility shift assay
T1 sequence (O14757 whole entry): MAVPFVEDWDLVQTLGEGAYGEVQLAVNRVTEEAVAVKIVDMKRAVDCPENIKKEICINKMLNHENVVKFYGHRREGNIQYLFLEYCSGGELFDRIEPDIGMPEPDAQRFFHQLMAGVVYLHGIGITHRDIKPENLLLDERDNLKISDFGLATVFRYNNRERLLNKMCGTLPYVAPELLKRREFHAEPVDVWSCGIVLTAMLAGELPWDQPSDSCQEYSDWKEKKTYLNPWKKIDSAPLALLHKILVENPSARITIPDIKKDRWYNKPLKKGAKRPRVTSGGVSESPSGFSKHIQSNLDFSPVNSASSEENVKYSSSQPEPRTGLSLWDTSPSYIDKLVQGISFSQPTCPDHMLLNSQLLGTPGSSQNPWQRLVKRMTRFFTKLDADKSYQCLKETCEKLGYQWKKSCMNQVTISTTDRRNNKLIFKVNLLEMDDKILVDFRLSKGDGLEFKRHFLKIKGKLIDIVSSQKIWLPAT

HUVEC [22] = test: Induction of apoptosis in human HUVEC cells assessed as late apoptotic cells at 1 uM incubated for 48 hrs by Annexin-V-FITC/propidium iodide staining-based flow cytometric analysis (reference value: 3.48%); type: functional
HepG2 [23] = test: Inhibition of receptor tyrosine kinase in human HepG2 cells assessed as reduction in ERK phosphorylation at Thr202/Tyr204 residues at 3 uM after 24 hrs by Western blotting analysis; type: cell-based; procedure, shortened: as §2
HT-29 [24] = test: Induction of apoptosis in human HT-29 cells assessed as early apoptotic cells at 0.3 uM incubated for 72 hrs by Annexin-V-FITC/propidium iodide staining-based flow cytometric analysis (reference value: 3.18%); type: functional
HT-29 [25] = test: Inhibition of colony formation in human HT-29 cells measured after 14 days by crystal violet staining-based assay; type: functional, cell-based; procedure, shortened: as §1
HepG2 [26] = test: Induction of apoptosis in human HepG2 cells assessed as late apoptotic cells at 0.3 uM incubated for 72 hrs by Annexin-V-FITC/propidium iodide staining-based flow cytometric analysis (reference value: 2.89%); type: functional
[27] = target: Fibroblast growth factor receptor 1 (Homo sapiens, UniProt P11362); test: Inhibition of N-terminal GST fused human recombinant FGFR1 cytoplasmic domain (398 to 822 (end) residues) expressed in baculovirus expression system using FAM-labeled peptide and ATP as substrate preincubated for 10 mins followed by substrate addition measured after 1 hr by mobility shift assay
Sequence of Fibroblast growth factor receptor 1 (P11362 whole entry, the tested form may be a part): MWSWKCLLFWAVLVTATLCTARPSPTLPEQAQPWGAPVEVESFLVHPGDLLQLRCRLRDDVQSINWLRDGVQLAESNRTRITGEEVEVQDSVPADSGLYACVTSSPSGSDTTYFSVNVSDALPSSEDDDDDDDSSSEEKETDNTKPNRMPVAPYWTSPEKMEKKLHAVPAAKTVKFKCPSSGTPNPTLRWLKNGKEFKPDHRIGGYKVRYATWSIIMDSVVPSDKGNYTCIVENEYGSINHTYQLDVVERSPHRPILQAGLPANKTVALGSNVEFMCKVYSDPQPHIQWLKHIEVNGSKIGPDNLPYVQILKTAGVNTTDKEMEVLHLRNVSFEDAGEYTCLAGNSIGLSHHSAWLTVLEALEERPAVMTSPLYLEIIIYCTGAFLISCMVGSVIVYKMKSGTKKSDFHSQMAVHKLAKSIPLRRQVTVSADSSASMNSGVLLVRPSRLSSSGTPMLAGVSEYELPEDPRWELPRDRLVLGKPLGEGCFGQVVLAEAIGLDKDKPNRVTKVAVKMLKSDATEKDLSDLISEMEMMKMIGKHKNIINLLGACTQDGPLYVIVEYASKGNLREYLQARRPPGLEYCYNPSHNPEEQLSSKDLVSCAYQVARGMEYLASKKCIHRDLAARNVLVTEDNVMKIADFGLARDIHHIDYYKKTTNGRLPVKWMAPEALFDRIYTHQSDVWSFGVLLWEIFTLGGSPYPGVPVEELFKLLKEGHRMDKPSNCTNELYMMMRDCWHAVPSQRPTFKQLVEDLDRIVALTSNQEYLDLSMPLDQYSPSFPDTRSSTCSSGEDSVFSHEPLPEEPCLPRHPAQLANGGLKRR

Sequence of Tyrosine-protein kinase Lyn (P07948 whole entry): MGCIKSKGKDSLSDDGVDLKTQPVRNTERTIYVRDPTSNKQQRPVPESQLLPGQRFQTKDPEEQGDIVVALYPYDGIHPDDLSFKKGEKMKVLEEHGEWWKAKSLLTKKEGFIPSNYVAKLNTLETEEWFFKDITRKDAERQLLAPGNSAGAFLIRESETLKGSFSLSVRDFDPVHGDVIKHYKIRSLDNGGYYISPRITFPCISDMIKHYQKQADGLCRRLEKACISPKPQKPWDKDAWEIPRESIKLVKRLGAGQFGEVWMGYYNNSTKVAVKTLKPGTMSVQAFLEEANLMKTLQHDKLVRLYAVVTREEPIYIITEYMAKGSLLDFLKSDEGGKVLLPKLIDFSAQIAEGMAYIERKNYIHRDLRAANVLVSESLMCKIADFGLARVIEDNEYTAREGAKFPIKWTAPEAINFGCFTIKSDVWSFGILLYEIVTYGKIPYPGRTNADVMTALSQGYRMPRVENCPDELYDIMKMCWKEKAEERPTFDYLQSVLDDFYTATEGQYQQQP
Sequence of Serine/threonine-protein kinase B-raf (P15056 whole entry): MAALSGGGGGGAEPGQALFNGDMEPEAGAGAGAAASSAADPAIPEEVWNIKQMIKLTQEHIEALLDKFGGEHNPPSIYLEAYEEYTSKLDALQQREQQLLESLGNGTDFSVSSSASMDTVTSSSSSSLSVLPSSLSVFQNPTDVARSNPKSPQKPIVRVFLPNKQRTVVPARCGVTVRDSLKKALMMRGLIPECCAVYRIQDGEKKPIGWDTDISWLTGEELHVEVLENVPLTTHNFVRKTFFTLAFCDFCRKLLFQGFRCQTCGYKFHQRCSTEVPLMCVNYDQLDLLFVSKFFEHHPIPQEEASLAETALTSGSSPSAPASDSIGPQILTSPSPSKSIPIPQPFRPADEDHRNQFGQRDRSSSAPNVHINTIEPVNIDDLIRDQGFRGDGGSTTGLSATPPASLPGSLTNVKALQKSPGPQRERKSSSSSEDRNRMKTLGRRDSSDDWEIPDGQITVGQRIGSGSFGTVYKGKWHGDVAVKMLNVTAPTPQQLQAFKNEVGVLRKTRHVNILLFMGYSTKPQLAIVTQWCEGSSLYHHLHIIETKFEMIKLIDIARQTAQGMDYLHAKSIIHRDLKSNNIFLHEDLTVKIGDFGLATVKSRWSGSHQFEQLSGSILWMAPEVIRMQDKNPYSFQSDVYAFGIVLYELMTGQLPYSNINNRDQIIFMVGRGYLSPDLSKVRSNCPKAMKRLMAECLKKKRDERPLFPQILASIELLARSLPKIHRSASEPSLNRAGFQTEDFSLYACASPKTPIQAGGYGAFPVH

Question: For `COC(=O)c1ccc2c(c1)NC(=O)/C2=C(\Nc1ccc(-n2c(C)ccc2CN2CCN(C)CC2)cc1)c1ccccc1`, which Activity (MKN-74 [1]) is on record?
Answer: Its Activity is 4.52%.

Question: And the inhibition (HepG2 [2])?
Answer: Its inhibition is “Dose-dependent effect”.

Question: What about the inhibition (HepG2 [3]) of the same molecule?
Answer: The inhibition was “Dose-dependent effect”.

Question: What about the Activity (HT-29 [4]) of the same molecule?
Answer: Its Activity is 1.52%.

Question: What about the Activity (HT-29 [5]) of the same molecule?
Answer: Its Activity is 0.54%.

Question: What about the Activity (HepG2 [6]) of the same molecule?
Answer: The Activity was 1.81%.

Question: And the Activity (MKN-74 [7])?
Answer: Its Activity is 2.41%.

Question: What about the Activity (MKN-74 [8]) of the same molecule?
Answer: Its Activity is 16.86%.

Question: What about the half-life [9] of the same molecule?
Answer: The half-life was 12.5 min.

Question: And the IC50 [10]?
Answer: Its IC50 is > 1000 nM.

Question: What about the Activity (MKN-74 [11]) of the same molecule?
Answer: Its Activity is “Dose-dependent effect”.

Question: And the IC50 [12]?
Answer: The IC50 was > 1000 nM.

Question: What about the Activity (MKN-74 [13]) of the same molecule?
Answer: The Activity was 79.51%.

Question: What about the IC50 [14] of the same molecule?
Answer: The IC50 was 16 nM.

Question: And the inhibition in vivo at 100 mg/kg (HT-29 [15])?
Answer: The inhibition in vivo at 100 mg/kg was 13.4%.

Question: What about the inhibition (HT-29 [16]) of the same molecule?
Answer: Its inhibition is “Dose-dependent effect”.

Question: What about the half-life [17] of the same molecule?
Answer: Its half-life is 21.2 min.

Question: What about the Activity (HT-29 [18]) of the same molecule?
Answer: The Activity was “Dose-dependent effect”.

Question: What about the IC50 [19] of the same molecule?
Answer: Its IC50 is 7 nM.

Question: And the Activity (HUVEC [20])?
Answer: The Activity was 2.36%.

Question: What about the IC50 [21] of the same molecule?
Answer: The IC50 was > 1000 nM.

Question: And the Activity (HUVEC [22])?
Answer: Its Activity is 3.09%.

Question: And the inhibition (HepG2 [23])?
Answer: The inhibition was “Active”.

Question: What about the Activity (HT-29 [24]) of the same molecule?
Answer: The Activity was 3.35%.

Question: What about the inhibition (HT-29 [25]) of the same molecule?
Answer: Its inhibition is “Dose-dependent effect”.

Question: What about the Activity (HepG2 [26]) of the same molecule?
Answer: Its Activity is 4.64%.

Question: And the IC50 [27]?
Answer: The IC50 was 23 nM.
